The text below walks through data of article PMC4894821 (ACS chemical biology, 2015).

The target in assay [1] is T1, OGG1 (Homo sapiens, UniProt O15527). Kind of assay: Gel-based OGG1 cleavage assay. The class given is biochemical. Conditions: eight concentrations up to 25 μM.
The target in a further assay is Human NEIL1 (Homo sapiens, UniProt Q96FI4). In words: Fluorescence-based NEIL1 activity assay. The class given is biochemical. To be noted: read-out: NEIL1 % activity with 50 μM inhibitor.
Assay [2] concerns the target T1, OGG1. Kind of assay: Sodium cyanoborohydride trapping assay. Conditions: 10 μM inhibitor, 1 mM NaBH3CN. The class given is biochemical.
The next assay deals with T2, Human NTH1 (Homo sapiens, UniProt P78549).
T2 sequence (P78549 23-304): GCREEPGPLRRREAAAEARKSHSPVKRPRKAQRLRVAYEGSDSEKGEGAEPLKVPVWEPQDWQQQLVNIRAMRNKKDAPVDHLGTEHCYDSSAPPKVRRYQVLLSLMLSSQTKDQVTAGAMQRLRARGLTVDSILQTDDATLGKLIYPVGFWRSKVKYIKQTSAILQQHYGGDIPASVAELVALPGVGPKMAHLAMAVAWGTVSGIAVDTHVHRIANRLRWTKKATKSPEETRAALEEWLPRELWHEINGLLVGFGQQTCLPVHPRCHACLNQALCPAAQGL
Kind of assay: Fluorescence-based NTH1 activity assay. The class given is biochemical. To be noted: read-out: NTH1 % activity with 50 μM inhibitor.

The target of assay [3] is T1, OGG1. Kind of assay: OGG1 AP lyase activity on AP site-containing substrate. In kind it is biochemical. To be noted: 10 μM compound, compared with no inhibitor control. The gist of the method: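 AP-site substrate made by treating U-containing duplex with Udg, 37 °C, 2 h. OGG1 (62.5 nM stock) mixed with 10 μM compound or buffer, then substrate (50 nM stock) added. Incubated 30 min at 37 °C, quenched with formamide, resolved on 15% polyacrylamide/8 M urea gel. Percent cleavage vs no-inhibitor control; three independent experiments.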

For assay [4], the target named is T1, OGG1. In words: Gel shift assay. In kind it is binding. Conditions: 50 μM inhibitor or ATA, 4 °C. The gist of the method: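 EMSA on ice with precooled reagents. OGG1 (125 nM stock) pre-incubated 5–10 min with 50 μM inhibitor, ATA or buffer. Added 8-oxo-Gua, AP-site or U-containing fluorescent duplex (50 nM stock), held 5 min. Quenched with cold 30% glycerol; run on 8% native gel with 30% glycerol, 4 °C, 1 h, 75 V. Percent bound vs no-inhibitor control; three independent experiments.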
(In EMSA bound probe runs differently from free probe, usually more slowly.)

Another assay relates to AP-containing substrate. Kind of assay: Protection of AP-containing substrate against NaOH-mediated strand cleavage.

Structures are written as SMILES.

T1 sequence (O15527 whole entry): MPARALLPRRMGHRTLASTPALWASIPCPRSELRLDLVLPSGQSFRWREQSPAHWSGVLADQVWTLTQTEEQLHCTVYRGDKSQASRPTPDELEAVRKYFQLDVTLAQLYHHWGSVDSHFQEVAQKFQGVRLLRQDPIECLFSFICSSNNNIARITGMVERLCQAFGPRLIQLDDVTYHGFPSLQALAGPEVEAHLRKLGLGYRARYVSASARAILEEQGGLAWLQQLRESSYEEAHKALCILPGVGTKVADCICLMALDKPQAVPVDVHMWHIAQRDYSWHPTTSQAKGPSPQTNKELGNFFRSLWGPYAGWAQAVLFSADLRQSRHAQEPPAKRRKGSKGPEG
Sequence of Human NEIL1 (Q96FI4 whole entry): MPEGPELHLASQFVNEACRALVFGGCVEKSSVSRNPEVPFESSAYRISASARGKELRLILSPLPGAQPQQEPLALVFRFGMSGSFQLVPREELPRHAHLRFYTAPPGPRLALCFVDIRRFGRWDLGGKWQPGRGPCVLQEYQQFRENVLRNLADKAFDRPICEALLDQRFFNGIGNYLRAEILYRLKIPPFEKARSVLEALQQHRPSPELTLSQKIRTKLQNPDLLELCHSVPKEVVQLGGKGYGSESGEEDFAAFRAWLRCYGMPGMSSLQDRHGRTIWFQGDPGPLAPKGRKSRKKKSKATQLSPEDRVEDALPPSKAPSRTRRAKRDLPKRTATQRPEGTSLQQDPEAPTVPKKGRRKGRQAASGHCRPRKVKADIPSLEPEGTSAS

In the case of `NNC(=O)c1ccncc1` [Isoniazid (INH), isoniazid], the “inhibition of OGG1 (gel-based strand cleavage)” value against OGG1 [1] is given as “no inhibition”. The activity at 50 µM on Human NEIL1 was 80.6%; on Human NTH1, 98%. In addition, the “trapping of OGG1 on 8-oxo-Gua- and AP site-containing substrates (Schiff base formation)” value at OGG1 [2] is “no effect”. Also, at OGG1 [3], the “OGG1-induced cleavage of an AP site (lyase activity)” value is “no effect”.
`O=C(O)C1=CC(=C(c2ccc(O)c(C(=O)O)c2)c2ccc(O)c(C(=O)O)c2)C=CC1=O` [aurintricarboxylic acid (ATA), aurintricarboxylic acid]: the “OGG1 binding to 8-oxo-Gua substrate” value at OGG1 [4] is reported as “abrogated”.
For the compound `NNc1nncc2ccccc12` [hydralazine], the “protection against NaOH-mediated (alkaline-induced) strand cleavage” value with AP-containing substrate is given as 63%.
With `Cc1cc(C(=O)NNCc2ccccc2)no1` [isocarboxazid (ICD), isocarboxazid], the “OGG1-induced cleavage of an AP site (lyase activity)” value at OGG1 [3] is reported as “no effect”.
